# In ChEMBL document CHEMBL1149246, “Discovery of bicyclic thymidine analogues as selective and high-affinity inhibitors of Mycobacterium tuberculosis thymidine monophosphate kinase” (J Med Chem, 2004):
# Activity calls are given as the source filed them. No cut-off for these calls is given here.
# T1: Thymidylate kinase (Mycobacterium tuberculosis, UniProt P9WKE1)
# T1 sequence (P9WKE1 whole entry): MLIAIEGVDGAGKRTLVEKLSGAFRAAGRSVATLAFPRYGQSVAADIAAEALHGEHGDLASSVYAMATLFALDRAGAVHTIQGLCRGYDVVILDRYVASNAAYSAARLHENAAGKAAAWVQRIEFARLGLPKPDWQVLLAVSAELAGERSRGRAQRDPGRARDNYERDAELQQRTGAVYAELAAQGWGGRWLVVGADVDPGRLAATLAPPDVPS
# T2: Thymidylate kinase (Homo sapiens, UniProt P23919)
# T2 sequence (P23919 whole entry): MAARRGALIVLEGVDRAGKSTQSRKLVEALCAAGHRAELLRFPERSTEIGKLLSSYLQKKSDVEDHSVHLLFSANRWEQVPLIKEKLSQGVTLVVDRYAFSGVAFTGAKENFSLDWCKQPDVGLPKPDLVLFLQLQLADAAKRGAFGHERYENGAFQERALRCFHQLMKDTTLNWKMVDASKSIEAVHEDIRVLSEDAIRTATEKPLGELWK
# T3: Thymidylate kinase (Homo sapiens) (UniProt P23919)
# T3 sequence (whole entry): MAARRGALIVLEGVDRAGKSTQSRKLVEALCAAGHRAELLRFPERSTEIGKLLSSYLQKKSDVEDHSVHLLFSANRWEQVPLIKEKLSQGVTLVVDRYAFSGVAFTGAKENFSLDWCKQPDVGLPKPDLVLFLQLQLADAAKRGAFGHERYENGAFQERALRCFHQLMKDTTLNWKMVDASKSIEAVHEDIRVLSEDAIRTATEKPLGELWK
# T4: Thymidylate kinase (Mycobacterium tuberculosis) (UniProt P9WKE1)
# T4 sequence (whole entry): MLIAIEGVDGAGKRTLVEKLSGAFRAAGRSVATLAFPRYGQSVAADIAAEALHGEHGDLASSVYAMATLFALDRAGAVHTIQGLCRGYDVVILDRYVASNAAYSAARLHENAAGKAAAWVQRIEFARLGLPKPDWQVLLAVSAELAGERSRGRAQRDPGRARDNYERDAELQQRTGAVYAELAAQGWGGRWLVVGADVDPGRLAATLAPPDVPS
# Assays:
# [1] = Selectivity index, Ki for human TMPK/Ki for Mycobacterium tuberculosis TMPK
# Thymidylate kinase [2] = target: T1, Thymidylate kinase; experiment: Inhibition of Mycobacterium tuberculosis TMPK by coupled spectrophotometric assay
# Thymidylate kinase [3] = target: T2, Thymidylate kinase; experiment: (§1) Inhibition of human TMPK by coupled spectrophotometric assay
# Summary of the method: (§2)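 Thymidylate kinase activity (M. tuberculosis or human enzyme) measured by coupled spectrophotometric assay at 334 nm, following NADH consumption. Medium: 50 mM Tris-HCl pH 7.4, 50 mM KCl, 2 mM MgCl2, 0.2 mM NADH, 1 mM phosphoenol pyruvate, 2 units each lactate dehydrogenase, pyruvate kinase and nucleoside diphosphate kinase. ATP fixed at 0.5 mM, dTMP at 0.05 mM; analogue 0.1–2.5 mM.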
# [4] = target: T3, Thymidylate kinase (Homo sapiens); experiment: Inhibition of human TMPK at 2 mM by coupled spectrophotometric assay; summary of the method: as §2
# [5] = target: T4, Thymidylate kinase (Mycobacterium tuberculosis); experiment: Inhibition of Mycobacterium tuberculosis TMPK at 1 mM by coupled spectrophotometric assay; summary of the method: as §2
# [6] = compound: Cc1cn([C@H]2C[C@H](O)[C@@H](COP(=O)(O)O)O2)c(=O)[nH]c1=O; experiment: as §1; summary of the method: as §2
Molecule,Ratio Ki [1],Ki (Thymidylate kinase [2]) [µM],Ki (Thymidylate kinase [3]) [µM],further results
Cc1cn([C@@H]2O[C@H](CO)[C@H]3CNC(=S)O[C@H]32)c(=O)[nH]c1=O,200,3.5,700,–
Cc1cn([C@H]2C[C@H](CN)[C@@H](CO)O2)c(=O)[nH]c1=O,3.9,–,220,–
Cc1cn([C@@H]2O[C@H](CO)[C@@H](CN)[C@H]2Cl)c(=O)[nH]c1=O,–,390,–,–
Cc1cn([C@@H]2O[C@H](CO)[C@H]3CNC(=O)O[C@H]32)c(=O)[nH]c1=O,81.5,13.5,1100,–
Cc1cn([C@@H]2C[C@H](CN=[N+]=[N-])[C@@H](CO)O2)c(=O)[nH]c1=O,–,29,–,Activity [4]: inactive
Cc1cn([C@H]2C[C@H](CN=[N+]=N)[C@@H](CO)O2)c(=O)[nH]c1=O,26,40,1040,–
Cc1cn([C@@H]2O[C@H](CO)[C@@H](CN)[C@H]2F)c(=O)[nH]c1=O,–,–,–,Activity [5]: inactive
Cc1cn([C@H]2C[C@H](O)[C@@H](COP(=O)(O)O)O2)c(=O)[nH]c1=O,–,–,–,Selectivity index [1]: 1.1
Cc1cn([C@@H]2O[C@H](CO)[C@@H](CN=[N+]=[N-])[C@H]2F)c(=O)[nH]c1=O,–,165,–,–
Cc1cn([C@@H]2O[C@H](CF)[C@@H](CN=[N+]=[N-])[C@H]2F)c(=O)[nH]c1=O,–,80,–,–
Cc1cn([C@@H]2O[C@H](CO)[C@@H](CN=[N+]=[N-])[C@H]2Cl)c(=O)[nH]c1=O,–,180,–,–
Cc1cn([C@H]2C[C@H](O)[C@@H](CO)O2)c(=O)[nH]c1=O [DOXRIBTIMINE],–,–,180,–
"Thymidylate kinase (Homo sapiens), P23919 (protein) MAARRGALIVLEGVDRAGKSTQSRKLVEALCAAGHRAELLRFPERSTEIGKLLSSYLQKKSDVEDHSVHLLFSANRWEQVPLIKEKLSQGVTLVVDRYAFSGVAFTGAKENFSLDWCKQPDVGLPKPDLVLFLQLQLADAAKRGAFGHERYENGAFQERALRCFHQLMKDTTLNWKMVDASKSIEAVHEDIRVLSEDAIRTATEKPLGELWK",–,–,–,Km [6]: 5 µM
